Reference: PMC8851504 (Proceedings of the National Academy of Sciences of the …, 2022)
Bridge positions count the residues as written; N and C are the ends. Ends that are not written are not given here.

What was measured:
[1] = tested on: paw-withdrawal threshold to mechanical stimulus in mice; assay: Paw-withdrawal threshold to mechanical stimulus; assay type: in vivo, mouse (C57BL/6J); details: 200 pmol i.pl.; measured 1 h to 7 d; vs saline; n = 6 per group
Outline: (§1)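 Male C57BL/6J mice (5 wk old) were given 200 pmol test compound, or vehicle alone, by shallow intraplantar hind-paw injection in 20 µL saline with 0.1% BSA. After 30 min acclimatisation on bar-bottom enclosures, paw-withdrawal thresholds were measured. Mechanical thresholds used automatic von Frey and thermal thresholds an automated thermal device. Readings were taken 3 d before injection and at 1 h–7 d, blinded, n = 6/group, two-way ANOVA with Šídák's test.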

[2] = tested on: fruit flies (Drosophila melanogaster); assay: Fruit fly paralysis/survival assay after injection; assay type: in vivo; details: intraabdominal injection, up to 41 nmol/g (as stated in main text)
[3] = tested on: human ErbB1 receptor (hErbB1) transiently expressed in HEK293T cells; assay: BRET assay of ligand-induced ErbB1 activation; assay type: cell-based; details: for Agonism at / potency on mammalian ErbB1 (summary in words): summary statement
[4] = tested on: crickets (Acheta domesticus); assay: Cricket righting assay after injection; assay type: in vivo; details: intraabdominal injection, up to 41 nmol/g (as stated in main text)
Outline: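 House crickets (average mass 50 mg) received intraabdominal injections of 2 μL water or test compound at 1.4 to 41.5 nmol/g. Each cricket was then placed on its back and the time taken to right itself was recorded. Treated and water groups were compared by one-way ANOVA with Šídák's test.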

[5] = tested on: paw-withdrawal threshold to thermal stimulus in mice; assay: Paw-withdrawal threshold to thermal stimulus; assay type: in vivo, mouse (C57BL/6J); details: 200 pmol i.pl.; measured 1 h to 7 d; vs saline; n = 6 per group
Outline: as §1

paw inflammation in mice = assay: Paw inflammation: visual inspection and paw thickness by calipers; assay type: in vivo, mouse (C57BL/6J); details: 200 pmol i.pl.; over the time course of the experiment
Outline: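 In male C57BL/6J mice, 200 pmol test compound, or vehicle alone, was injected intraplantar in 20 µL saline with 0.1% BSA. The injected paw was inspected for swelling and reddening at each time point up to 7 d. At 3 d, both hind paws were measured with electronic calipers and expressed as an ipsilateral/contralateral ratio. Groups were n = 6, compared by unpaired t test.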

[6] = tested on: sheep blowflies (Lucilia cuprina); assay: Sheep blowfly paralysis/survival assay after injection; assay type: in vivo; details: intraabdominal injection, up to 41 nmol/g (as stated in main text)
[7] = tested on: Erk1/2 phosphorylation downstream of human ErbB1 in HEK293 cells; assay type: cell-based; details: comparison with hEGF; 2.5 or 10 nM; n = 3
Outline: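 HEK293 cells at ~80% confluence were transfected with 15 ng human ErbB1 plasmid (Lipofectamine LTX) and grown 24 h in DMEM with 10% FBS. […] RIPA lysates containing protease and phosphatase inhibitors were run on SDS-PAGE and probed for phospho-Erk1/2 and GAPDH by fluorescent immunoblot. Phospho-Erk was normalised to GAPDH; n = 3, one-way ANOVA with Šídák's test.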

[8] = tested on: hypersensitivity of the injected paw in mice; assay: Time course of hypersensitivity; assay type: in vivo, mouse (C57BL/6J); details: intraplantar injection in mice
Outline: as §1

Substance: rMg1a: Mg1a produced by recombinant expression in bacteria with an additional Gly residue at the N terminus (GDISDYGDPCSDDLKDYCIHGDCFFLKELNQPACRCYTGYYGSRCEHIDHN; not fully specified; left off: His6, N-terminal, cleaved | MBP, N-terminal, cleaved)
- Paw-withdrawal threshold to mechanical stimulus [1]: significant decrease
- Effect on fruit flies after injection [2]: no effect
- Activity at hErbB1 (in words) ([3]; BRET, HEK293T cells, Fig. 3A: stimulation with 100 nM ligand): active at hErbB1
- Agonism at / potency on mammalian ErbB1 (summary in words) [3]: potent ligand of mammalian ErbB1 with activity comparable to that of hEGF
- Effect on crickets after injection [4]: no effect
- Paw-withdrawal threshold to thermal stimulus [5]: significant decrease
- Visual signs of inflammation (e.g., redness or swelling) (paw inflammation in mice): no visual signs of inflammation
- Effect on blowflies after injection [6]: no effect
- Erk1/2 phosphorylation compared with hEGF [7]: equivalent to that caused by hEGF

Substance: Mg1a (GDISDYGDPCSDDLKDYCIHGDCFFLKELNQPACRCYTGYYGSRCEHIDHN; disulfide 10-23, 18-34, 36-45)
- Agonism at / potency on mammalian ErbB1 (summary in words) [3]: potent agonist of the mammalian EGF receptor ErbB1
- Hypersensitivity of the injected paw (summary in words) [8]: long-lasting hypersensitivity
